Test results: ChEMBL document CHEMBL3044910, “Antifeedant activity of some pentacyclic triterpene acids and their fatty acid ester analogues” (2003)
Activity calls are given as the source filed them. The calls are words filed in the database; no cut-off is given here.

Legend:
Type in all cases: functional
Set-up in all cases: scale not given: the % may be the effect or the level left
[1] = system: Spodoptera litura; assay: Antifeedant activity against fourth-instar larval stage of Spodoptera litura reared on castor leaves assessed as decrease in food consumption at 100 ug/cm2 after 48 hr by no-choice leaf disk assay relative to untreated control
Outline: (§1)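 Larvae reared on fresh castor leaves at 27 ± 1 °C, 65 ± 5% RH, 14:10 light:dark; freshly molted fourth instars used. Treated leaf disks placed with larvae in Petri dishes; leaf area consumed in treated and control disks measured by planimeter. Percent protection corrected for control by Singh and Panth formula; mean with standard deviation reported.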

[2] = system: Spodoptera litura; assay: Antifeedant activity against fourth-instar larval stage of Spodoptera litura reared on castor leaves assessed as decrease in food consumption at 150 ug/cm2 after 48 hr by no-choice leaf disk assay relative to untreated control; outline: as §1
[3] = system: Spodoptera litura; assay: Antifeedant activity against fourth-instar larval stage of Spodoptera litura reared on castor leaves assessed as decrease in food consumption at 50 ug/cm2 after 48 hr by no-choice leaf disk assay relative to untreated control; outline: as §1
[4] = system: Spodoptera litura; assay: Antifeedant activity against fourth-instar larval stage of Spodoptera litura reared on castor leaves assessed as decrease in food consumption at 50 to 150 ug/cm2 measured after 48 hr by no-choice leaf disk assay relative to untreated control
Outline: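 Larvae reared on fresh castor leaves at 27 ± 1 °C, 65 ± 5% relative humidity, 14:10 light:dark; freshly molted fourth-instar larvae used. No-choice leaf disk test in Petri dish at 150, 100 and 50 µg/cm2. Leaf area consumed measured by planimeter at 6, 12, 24 and 48 h in treated and control disks. Percent protection corrected for control protection; mean with standard deviation.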

SMILES	Activity [1]	Activity [2]	Activity [3]	Activity [4]
CCCCCCCCCCCCCCCC(=O)O[C@H]1CC[C@]2(C)[C@H]3CC=C4[C@@H]5[C@@H](C)[C@H](C)CC[C@]5(C(=O)O)CC[C@@]4(C)[C@]3(C)CC[C@H]2C1(C)C	40%	>50%	>50%	–
CCCCCCCCCCCCCCCCCC(=O)O[C@H]1CC[C@]2(C)[C@H]3CC=C4[C@@H]5CC(C)(C)CC[C@]5(C(=O)O)CC[C@@]4(C)[C@]3(C)CC[C@H]2C1(C)C	Active	Active	–	–
C/C=C(\C)C(=O)O[C@H]1C[C@@H](OC(C)=O)[C@@]2(C(=O)OC)CO[C@H]3[C@@H](O)[C@@](C)([C@]45O[C@@]4(C)[C@H]4C[C@@H]5O[C@@H]5OC=C[C@@]54O)[C@H]4[C@]1(CO[C@]4(O)C(=O)OC)[C@@H]32 [AZADIRACTIN]	40%	>50%	–	81%
CCCCCCCCCCCCCCCC(=O)O[C@H]1CC[C@]2(C)[C@H]3CC=C4[C@@H]5CC(C)(C)CC[C@]5(C(=O)O)CC[C@@]4(C)[C@]3(C)CC[C@H]2C1(C)C [OLEAN-12-ENE-28-CARBOXY-3BETA-HEXADECANOATE]	40%	>50%	71%	–
CC1(C)CC[C@]2(C(=O)O)CC[C@]3(C)C(=CC[C@@H]4[C@@]5(C)CC[C@H](O)C(C)(C)[C@@H]5CC[C@]43C)[C@@H]2C1 [OLEANOLIC_ACID]	40%	Active	–	–
CCCCCCCCCCCC(=O)O[C@H]1CC[C@]2(C)[C@H]3CC=C4[C@@H]5[C@@H](C)[C@H](C)CC[C@]5(C(=O)O)CC[C@@]4(C)[C@]3(C)CC[C@H]2C1(C)C [URS-12-ENE-28-CARBOXY-3BETA-DODECANOATE]	40%	>50%	–	–
CCCCCCCCCCCCCCCCCC(=O)O[C@H]1CC[C@]2(C)[C@H]3CC=C4[C@@H]5[C@@H](C)[C@H](C)CC[C@]5(C(=O)O)CC[C@@]4(C)[C@]3(C)CC[C@H]2C1(C)C [URS-12-ENE-28-CARBOXY-3BETA-OCTADECANOATE]	40%	>50%	74%	–
CCCCCCCCCCCCCC(=O)O[C@H]1CC[C@]2(C)[C@H]3CC=C4[C@@H]5[C@@H](C)[C@H](C)CC[C@]5(C(=O)O)CC[C@@]4(C)[C@]3(C)CC[C@H]2C1(C)C [URS-12-ENE-28-CARBOXY-3BETA-TETRADECANOATE]	40%	>50%	>50%	–
C[C@H]1[C@H](C)CC[C@]2(C(=O)O)CC[C@]3(C)C(=CC[C@@H]4[C@@]5(C)CC[C@H](O)C(C)(C)[C@@H]5CC[C@]43C)[C@H]12 [URSOLIC ACID]	40%	>50%	–	–
